Here are results for 167 variants from the RNAGym collection of RNA variant scans (doi:10.1126/science.aae0568).

First the molecules themselves.
B1: tRNA (parent)
chain: GUUCCGUUGGCGUAAUGGUAACGCGUCUCCCUCCUAAGGAGAAGACUGCGGGUUCGAGUCCCGUACGGAACG

Variants at the floor of the assay were thinned out. Where only a bound is given, the exact number is not on record here.

Variants of B1 are the subject of this series. In words: yeast fitness relative to wild type (ratio to wild type); higher = fitter; tRNA-Arg(CCU), competitive growth, 37 C, YPD. A digest of the protocol:
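For this measurement, the tRNA-Arg(CCU) gene was varied by chemical synthesis at a 3% per-site mutation rate across 69 sites, and each variant was placed at the native genomic locus in Saccharomyces cerevisiae. The pooled strains went through a 24-hour competition in YPD at 37°C in six parallel replicates, with amplicons from start and end populations read by 100-nucleotide paired-end sequencing. Darwinian fitness relative to wild type followed from the change in each genotype's frequency. Genotypes needed ≥ 100 starting reads, and estimates < 0.5 were set to 0.5.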
Turning to U28G A36G G51A, the yeast fitness is no more than 0.5.

Take C22G G39A A42U A57C: the yeast fitness is no more than 0.5.

Turning to C11A C29U C33U U54C, the yeast fitness is no more than 0.5.

As for C4G C11A U35A C49U U59G G67U, the yeast fitness was determined as 0.554.

U7A C29G A70C: the yeast fitness was no more than 0.5.

As to U3C G63C, the yeast fitness worked out at 0.747.

For the variant U32C A36G, the yeast fitness was determined as 0.861.

For the variant U8G G17A A70C, the yeast fitness is no more than 0.5.

As to C31U A69C, the yeast fitness was 1.04.

For A14C U16A G63A, the yeast fitness was no more than 0.5.

As for U2A C5U, the yeast fitness stood at 0.906.

C30A C31U C60G: the yeast fitness came to 0.565.

For the variant G12A C27U C30G C55U A57C, the yeast fitness stood at 0.547.

As for C5A C31U A69U, the yeast fitness worked out at 0.786.

In the case of G41U A45U C49U C61G, the yeast fitness was no more than 0.5.

Turning to C46G C49A G67C, the yeast fitness is no more than 0.5.

Take U2G A45G: the yeast fitness stood at 0.869.

Take U3A U54A G56C: the yeast fitness was 0.767.

Take U7A U8G C30G C66U: the yeast fitness is no more than 0.5.

Consider A15C C31U G48C A65C, for which the yeast fitness is no more than 0.5.

Take U3A C4U C5U: the yeast fitness turned out to be 0.594.

Consider C27U A36U A69C A70U, for which the yeast fitness is no more than 0.5.

U26G C27G A57C: the yeast fitness came out at 0.558.

Take C4A C22A A69U: the yeast fitness worked out at 0.528.

In the case of A14U C27G A37U, the yeast fitness is no more than 0.5.

As for A21G A37C A57C, the yeast fitness was no more than 0.5.

In the case of C5U U19C C29U A42C A57G, the yeast fitness was no more than 0.5.

For the variant C22U C24U G58C A65C, the yeast fitness is no more than 0.5.

Consider G6A U19C G41C, for which the yeast fitness amounted to 0.67.

Consider U19A U35A A37G A43U A45C, for which the yeast fitness is no more than 0.5.

Take G6A C31G A70C: the yeast fitness is 0.553.

C4U A20C U26G: the yeast fitness came to 0.552.

Regarding A42C C46G C66A, the yeast fitness came to 0.552.

As to C4U U16A A37U C49U C61G A70G, the yeast fitness is no more than 0.5.

With C24U U35C G38C C62U A69G, the yeast fitness came to 0.723.

Consider U7A C31U A40U, for which the yeast fitness was no more than 0.5.

In the case of U2G A65C, the yeast fitness came out at 0.897.

Regarding A15C C22A A42C C46A A65U, the yeast fitness is no more than 0.5.

For the variant C5A A15U U19C C31G G39A G58A G67A, the yeast fitness was no more than 0.5.

Consider C46A U59G, for which the yeast fitness turned out to be 1.06.

Consider G18C C27U C61A, for which the yeast fitness was no more than 0.5.

For A20U U47A U53C, the yeast fitness was 0.532.

In the case of U32C C49G, the yeast fitness came to 1.02.

Take G12C C30G A37G U47G: the yeast fitness was no more than 0.5.

For U47A U53A, the yeast fitness amounted to 0.557.

With C24U C49G C66A, the yeast fitness came out at 0.593.

As to G6A G23C A37U A57G A65C A70U, the yeast fitness is no more than 0.5.

As for U3A U53C, the yeast fitness came out at 0.668.

With U7C U53A G56C G63A, the yeast fitness is no more than 0.5.

G9A C24U A65C: the yeast fitness was found to be 0.536.

With G9A C33U, the yeast fitness is 0.897.

On to C11G A36C G52C G56A, for which the yeast fitness is no more than 0.5.

For C4G C5G G10A G18A G44C C61A C62U C66U, the yeast fitness is no more than 0.5.

On to A14U G25C G39C U54G A65U, for which the yeast fitness was no more than 0.5.

As to C11A C60G A65U, the yeast fitness is no more than 0.5.

For the variant A20G U26C A65C, the yeast fitness turned out to be 0.704.

Consider G23C C60G C61U, for which the yeast fitness was no more than 0.5.

For G25A C29G, the yeast fitness is 0.721.

For U2A U3C G18C C29G U54A, the yeast fitness was no more than 0.5.

For A21C A43G C60G A65G, the yeast fitness is no more than 0.5.

Regarding A20C U28C C29A A36U A40U C49G G63C A70U, the yeast fitness is no more than 0.5.

G6C C11U G56C A69C: the yeast fitness is no more than 0.5.

For U7A G10C, the yeast fitness was 0.617.

U28A A42G U64A: the yeast fitness is no more than 0.5.

For A20U G23C U53A C55U, the yeast fitness was no more than 0.5.

As to C31G G51A A57G G68C, the yeast fitness was no more than 0.5.

With U3A C5A A45C G50C, the yeast fitness was no more than 0.5.

For G6A U16G A21G A40G A42U, the yeast fitness is 0.535.

With G12A A21G C46G G51A G67C, the yeast fitness is no more than 0.5.

Regarding G10C C33A G56C, the yeast fitness is 0.577.

On to U53G G63A, for which the yeast fitness is 0.553.

Turning to C27A C49G, the yeast fitness was determined as 0.876.

With G58C C60A A65C, the yeast fitness was no more than 0.5.

Consider G10C C29U G56A C61U, for which the yeast fitness is no more than 0.5.

As for C31G G51A G68C, the yeast fitness stood at 0.545.

With A37U A65G, the yeast fitness is 0.651.

Take U3A A43C: the yeast fitness was 0.883.

Take U7C G25C C30G C33U A45G U47G G50C G63A: the yeast fitness was no more than 0.5.

Consider C5G C49A U64C, for which the yeast fitness worked out at 0.621.

On to A57C G68A, for which the yeast fitness is 0.701.

As to C5A C30A U64C, the yeast fitness stood at 0.547.

C5A C46U C49U: the yeast fitness turned out to be 0.809.

As to A14U G39C, the yeast fitness was 0.507.

Turning to G10C C46U C66U, the yeast fitness was 0.561.

C4U U47A G67A: the yeast fitness came to 0.607.

Regarding C11U A15G U32A C49A G56C, the yeast fitness is no more than 0.5.

In the case of G9C A15U U28G C55G A69U, the yeast fitness came to 0.599.

With U16G C62U A70C, the yeast fitness worked out at 0.565.

As for U26G C55G, the yeast fitness was 0.636.

As for C11G G44C, the yeast fitness was found to be 0.639.

On to C4G C5G G39A C49A, for which the yeast fitness was no more than 0.5.

For the variant C34U A36G A57G, the yeast fitness was no more than 0.5.

On to G41A C60G U64C A65G, for which the yeast fitness is no more than 0.5.

Take C29G G39C: the yeast fitness was 0.852.

With C5A A14G C31U, the yeast fitness was determined as 0.721.

With C4A C5U C11G C30A, the yeast fitness is no more than 0.5.

Turning to A20G C34G G41C G52A, the yeast fitness is no more than 0.5.

Consider A20G G67A, for which the yeast fitness came to 0.95.

For G12A U28A U54C, the yeast fitness is no more than 0.5.

As for G68C A70U, the yeast fitness was 0.899.

For G9C A15U U28G A42U, the yeast fitness is no more than 0.5.

Consider U2C A21U U54G, for which the yeast fitness is no more than 0.5.

In the case of A20C C46G C62G, the yeast fitness was determined as 0.529.

Regarding U7C A45C G50A C62U, the yeast fitness was 0.547.

For G10C A36C G48A C62U, the yeast fitness worked out at 0.555.

Consider C30U G58C, for which the yeast fitness came out at 0.822.

For the variant C5A A20C C61U, the yeast fitness was no more than 0.5.

For the variant U3A C4G G41A G63C C66A, the yeast fitness turned out to be 0.576.

For C4G A40G, the yeast fitness amounted to 0.74.

As to C31G G68C, the yeast fitness turned out to be 0.684.

G17A C27G C46G A65G: the yeast fitness was no more than 0.5.

Regarding U32A C33U U47A, the yeast fitness worked out at 0.54.

For the variant U16A C22U, the yeast fitness was 0.773.

C4U C27U A57C C61U: the yeast fitness was no more than 0.5.

Turning to A20U C24A A57C, the yeast fitness was no more than 0.5.

Turning to U2A G6A U28G, the yeast fitness is no more than 0.5.

Take C31G C34U A40C G50A C55G C62A: the yeast fitness is no more than 0.5.

Turning to C31U C46G, the yeast fitness is 0.972.

As to A14G C27A A45U G67C, the yeast fitness amounted to 0.521.

U8A C27A G39C G51C: the yeast fitness is no more than 0.5.

As for U16C A70U, the yeast fitness is 0.902.

For A20U C24U A42C C62G, the yeast fitness was 0.735.

For the variant U16A G17A C22G C61U, the yeast fitness is no more than 0.5.

In the case of C55A A57C G58A, the yeast fitness was no more than 0.5.

In the case of C11G A20G C33U A37U, the yeast fitness was no more than 0.5.

Regarding A20G A36U C49G, the yeast fitness was no more than 0.5.

As for C22G C34G A70C, the yeast fitness turned out to be 0.608.

On to A15G A42G A45C, for which the yeast fitness is 0.557.

For the variant A14U G67A, the yeast fitness stood at 0.733.

As to U2A A36G, the yeast fitness came to 0.985.

As for U3C G12A G25A, the yeast fitness turned out to be 0.992.

Consider C24A C61A G67A, for which the yeast fitness is no more than 0.5.

On to A14G G23C C29G G63C C66G, for which the yeast fitness is no more than 0.5.

As for U13C A43U, the yeast fitness worked out at 1.04.

Consider U3C A40U A69U, for which the yeast fitness amounted to 0.755.

In the case of U2C U28A, the yeast fitness came to 0.563.

Turning to C30U A37G A42G C60G, the yeast fitness stood at 0.516.

Consider C4A C34U, for which the yeast fitness came out at 0.666.

Turning to A21C A45C, the yeast fitness came out at 0.73.

On to C24G A37U A42G, for which the yeast fitness was no more than 0.5.

Consider A15G C24U C29U C30G U35G, for which the yeast fitness was 0.737.

In the case of G10A A36G G48C, the yeast fitness amounted to 0.691.

With G10U, the yeast fitness was 0.887.

With C29G G48A A65G C66U, the yeast fitness is no more than 0.5.

In the case of A14U G18C A70G, the yeast fitness came to 0.715.

Take C4U U32A G41C A43C: the yeast fitness is no more than 0.5.

For the variant G6C C11G G44C, the yeast fitness was no more than 0.5.

Turning to U35A C46A C49G G52A C60U, the yeast fitness turned out to be 0.661.

Turning to C31U U47C A65G A69U, the yeast fitness is no more than 0.5.

In the case of G38C C61U, the yeast fitness was determined as 0.646.

Take U3G C11U C46U C61G: the yeast fitness is no more than 0.5.

On to A14U A21G G39C A45G U53C, for which the yeast fitness stood at 0.521.

As to G17C G48C G67C, the yeast fitness was no more than 0.5.

Take C27A U32G G51A G56C: the yeast fitness is no more than 0.5.

In the case of G6A A15C A36U A65C, the yeast fitness is no more than 0.5.

G12A C61A G67A: the yeast fitness was no more than 0.5.

In the case of G17A U19A C24U G25C, the yeast fitness was no more than 0.5.

In the case of A43C G48C, the yeast fitness is 0.933.

In the case of U8A C11U G25C G39C, the yeast fitness is no more than 0.5.

On to C5U C22G C24G C31U C55A, for which the yeast fitness was no more than 0.5.

For U8C A21G A70G, the yeast fitness came to 0.747.

For C4G U13C C49U C60G A65U, the yeast fitness is no more than 0.5.

C11G C24U A57G G68C: the yeast fitness is no more than 0.5.

Consider C5U A14U G17C A36U, for which the yeast fitness is no more than 0.5.

On to C27U A36G A42C C49U, for which the yeast fitness was determined as 0.574.

For the variant G10A A40G, the yeast fitness amounted to 0.79.

For the variant C4U G12A C60A, the yeast fitness was no more than 0.5.
